For one experiment, the system named is HeLa. Description: Antitumor activity against human HeLa cells assessed as cell viability by MTT assay. In kind it is functional, cell-based. In short, it runs like this: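 Adherent HeLa cells exposed to compound, then medium replaced with 0.5 mg/mL MTT in phenol-red-free RPMI and incubated overnight at 37 °C. Lysed with 15% SDS/0.015 M HCl and OD read at 570 nm once formazan dissolved. EC50 and SE derived from dose–response curves.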

Experiment [1] can be described thus: Antitumor activity against human JVM2 cells assessed as cell viability after 48 hrs by FACS analysis. The following applies: JVM-2, 48 h. In kind it is functional, cell-based. The procedure, abridged:
(§1)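 Primary CLL patient cells or JVM-2 line cultured 48 h (37 °C, 5% CO2) in RPMI + 10% FBS with graded compound. Stained 30 min at 37 °C with 40 nM DiOC6 and 10 μg/mL PI, then flow cytometry (525 nm DiOC6, 600 nm PI). Viability = % DiOC6+/PI− relative to untreated or vehicle control. EC50 and SE fitted from dose–response curves.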

Experiment [2] is described as follows: Antitumor activity against CLL2 cells isolated from CLL patient assessed as cell viability after 48 hrs by FACS analysis. In kind it is functional, cell-based, Homo sapiens. The procedure, abridged: as §1
For orientation: A flow cytometer gives signals particle by particle.

The nature of experiment [3]: Antitumor activity against CLL1 cells isolated from CLL patient assessed as cell viability after 48 hrs by FACS analysis. Type of experiment: functional, cell-based. The following applies: Homo sapiens. The procedure, abridged:
as §1

Experiment [4] can be described thus: Antitumor activity against CLL4 cells isolated from CLL patient assessed as cell viability after 48 hrs by FACS analysis. Conditions: Homo sapiens. In kind it is functional, cell-based. In short, it runs like this:
as §1

The nature of experiment [5]: Antitumor activity against CLL6 cells isolated from CLL patient assessed as cell viability after 48 hrs by FACS analysis. In kind it is functional, cell-based. Conditions: Homo sapiens, CLL6, 48 h. In short, it runs like this:
as §1

Experiment [6] is described as follows: Antitumor activity against CLL3 cells isolated from CLL patient assessed as cell viability after 48 hrs by FACS analysis. In kind it is functional, cell-based. The following applies: Homo sapiens. The procedure, abridged:
as §1

Experiment [7] in a line: Antitumor activity against CLL5 cells isolated from CLL patient assessed as cell viability after 48 hrs by FACS analysis. In kind it is functional, cell-based. Conditions: Homo sapiens. In short, it runs like this: as §1

This is an account of results in ChEMBL document CHEMBL3297658, “Potent fluorinated agelastatin analogues for chronic lymphocytic leukemia: design, synthesis, and pharmacokinetic studies” (J Med Chem, 2014).

Where only a bound is given, the exact number is not on record here.

Regarding `CN1C(=O)N[C@@]2(O)[C@@H]3NC(=O)c4ccc(Br)n4[C@@H]3C[C@@]12O`, the EC50 with HeLa came to 7.63 µM; in experiment [1] it was 4.07 µM; in experiment [2] (Homo sapiens, CLL2, 48 h), 10 µM; in experiment [3], 84.6 µM.

For the compound `CN1C(=O)N[C@H]2[C@@H]3NC(=O)c4cc(I)c(I)n4[C@@H]3C[C@]21O`, the EC50 in the experiment on HeLa is 262 µM; in experiment [1], 49 µM; in experiment [2] (Homo sapiens, CLL2, 48 h) it was 96 µM; in experiment [3], 26.4 µM.

Take `CN1C(=O)N[C@H]2[C@@H]3NC(=O)c4cc(I)cn4[C@@H]3C[C@]21O`: the concentration giving a half-maximal response (EC50) was 0.061 µM in the experiment with HeLa; 222 µM in experiment [1]; 94.9 µM in experiment [2] (Homo sapiens, CLL2, 48 h); 25.5 µM in experiment [3].

Turning to `CN1C(=O)N[C@H]2[C@@H]3NC(=O)c4cc(C(F)(F)F)cn4[C@@H]3C[C@]21O`, the EC50 in the experiment with HeLa came to 19.6 µM; in experiment [1], 22.8 µM; in experiment [2] (Homo sapiens, CLL2, 48 h), 4.68 µM; in experiment [3], 45.1 µM.

Turning to `O=C1N[C@H]2[C@@H]3NC(=O)c4ccc(Br)n4[C@@H]3C[C@@]2(O)N1` [AGELASTATIN D], the EC50 in experiment [1] came out at 13.2 µM; in experiment [2] (Homo sapiens, CLL2, 48 h), 29 µM; in experiment [3], 91.1 µM.

With `CN1C(=O)N[C@H]2[C@@H]3NC(=O)c4ccc(C(F)F)n4[C@@H]3C[C@]21O`, the EC50 is 4.01 µM in the experiment on HeLa; 4.66 µM in experiment [1]; 5.44 µM in experiment [2] (Homo sapiens, CLL2, 48 h); 13 µM in experiment [3].

As to `CN1C(=O)N[C@H]2[C@@H]3NC(=O)c4cc(C(F)(F)F)c(C(F)(F)F)n4[C@@H]3C[C@]21O`, the EC50 with HeLa turned out to be 153 µM; in experiment [1] it was 41 µM; in experiment [2] (Homo sapiens, CLL2, 48 h) it was 19.2 µM.

For `CO[C@@]12C[C@@H]3[C@H]([C@@H]1N(C)C(=O)N2C)N(C)C(=O)c1ccc(Br)n13`, the EC50 came to 59 µM in the experiment with HeLa; 55.7 µM in experiment [1]; 47.7 µM in experiment [2] (Homo sapiens, CLL2, 48 h); 140 µM in experiment [3].

With `CN1C(=O)N[C@H]2[C@@H]3NC(=O)c4ccc(Br)n4[C@@H]3C[C@]21O` (stereo in doubt; 3) [AGELASTATIN A], the EC50 in experiment [2] (cll2) was above 1 µM.

For the compound `CN1C(=O)N[C@H]2[C@@H]3NC(=O)c4ccc(Cl)n4[C@@H]3C[C@]21O`, the 50% effective concentration (EC50) was 0.63 µM in the experiment with HeLa; 0.2 µM in experiment [1]; 0.32 µM in experiment [2] (Homo sapiens, CLL2, 48 h); 0.95 µM in experiment [3]; 1.98 µM in experiment [4]; 2.2 µM in experiment [5]. Moreover, the EC50 in experiment [6] worked out at 3.8 µM; in experiment [7] it was 0.34 µM.

On to `CN1C(=O)N[C@H]2[C@@H]3NC(=O)c4cc(I)c(Br)n4[C@@H]3C[C@]21O`, for which the EC50 in the experiment on HeLa is 86.7 µM; in experiment [1] it was 162 µM; in experiment [2] (Homo sapiens, CLL2, 48 h), 48.2 µM; in experiment [3] it was 211 µM.

Turning to `CN1C(=O)N[C@H]2[C@@H]3NC(=O)c4cc(Br)c(Br)n4[C@@H]3C[C@]21O`, the EC50 in experiment [1] is 3.53 µM; in experiment [2] (Homo sapiens, CLL2, 48 h), 4.46 µM; in experiment [3], 26.3 µM.

Turning to `CN1C(=O)N[C@H]2[C@@H]3NC(=O)c4ccc(I)n4[C@@H]3C[C@]21O`, the EC50 with HeLa was 1.18 µM; in experiment [1] it was 2.62 µM; in experiment [2] (Homo sapiens, CLL2, 48 h), 0.73 µM; in experiment [3], 5.96 µM; in experiment [4] it was 3.04 µM; in experiment [5] it was 12.9 µM. The EC50 was found to be 6.61 µM in experiment [6] and 3.06 µM in experiment [7].

Regarding `CN1C(=O)N[C@H]2[C@@H]3NC(=O)c4cc(Cl)cn4[C@@H]3C[C@]21O`, the EC50 in experiment [1] came to 5.33 µM; in experiment [2] (Homo sapiens, CLL2, 48 h), 6.05 µM; in experiment [3], 35.9 µM.

Regarding `CN1C(=O)N[C@H]2[C@@H]3NC(=O)c4cc(Br)cn4[C@@H]3C[C@]21O`, the 50% effective concentration (EC50) in experiment [1] came to 71.5 µM; in experiment [2] (Homo sapiens, CLL2, 48 h), 9.22 µM; in experiment [3], 19.4 µM.

In general, EC50 refers to the concentration needed to bring the measured effect to its halfway point.
